ChEMBL document CHEMBL1955832, “Facile synthesis, characterization and pharmacological activities of 3,6-disubstituted 1,2,4-triazolo[3,4-b][1,3,4]thiadiazoles and 5,6-dihydro-3,6-disubstituted-1,2,4-triazolo[3,4-b][1,3,4]thiadiazoles” (2012)
≈ marks a conversion by molar mass, not a printed value. Calls of active or inactive are those of the source. The rule behind the calls is not given here.

Legend:
Aspergillus flavus [1] = assay: Antifungal activity against Aspergillus flavus NCIM 524 by serial plate dilution method; assay type: functional
Staphylococcus aureus [2] = assay: Antibacterial activity against Staphylococcus aureus ATTC 25923 at MIC after 3 to 4 days by disc diffusion method; assay type: functional
Outline: (§1)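 Agar well diffusion: seeded agar plates dried 1 h at 37 °C, wells punched and filled with test compound at MIC level in DMSO; DMSO solvent control. Plates in triplicate, kept at 37 °C for 3–4 days; zone of inhibition read.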

Pseudomonas aeruginosa [3] = assay: Antibacterial activity against Pseudomonas aeruginosa ATTC 27853 after 16 to 18 hrs by serial dilution method; assay type: functional
Outline: (§2)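 Serial drug dilutions in Mueller-Hinton broth adjusted to pH 5.0 with phosphate buffer, inoculated with standardized bacterial suspension, incubated 16–18 h at 37 °C; MIC taken as lowest concentration without conspicuous growth.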

Talaromyces marneffei [4] = assay: Antifungal activity against recultured Penicillium marneffei by serial plate dilution method; assay type: functional
Aspergillus fumigatus [5] = assay: Antifungal activity against Aspergillus fumigatus NCIM 902 by serial plate dilution method; assay type: functional
Escherichia coli [6] = assay: Antibacterial activity against Escherichia coli ATTC 25922 after 16 to 18 hrs by serial dilution method; assay type: functional; outline: as §2
Pseudomonas aeruginosa [7] = assay: Antibacterial activity against Pseudomonas aeruginosa ATTC 27853 at MIC after 3 to 4 days by disc diffusion method; assay type: functional; outline: as §1
Mus musculus [8] = assay: Analgesic activity Wistar albino mouse assessed as tail withdrawal latency time at 100 mg/kg, po administered by intragastric tube after 180 mins (reference value: 1.363 +/- 0.1297 sec); assay type: functional
Klebsiella pneumoniae [9] = assay: Antibacterial activity against recultured Klebsiella pneumoniae after 16 to 18 hrs by serial dilution method; assay type: functional; outline: as §2
[10] = system: Trichophyton mentagrophytes; assay: Antifungal activity against recultured Trichophyton mentagrophytes by serial plate dilution method; assay type: functional
Aspergillus fumigatus [11] = assay: Antifungal activity against Aspergillus fumigatus NCIM 902 at MIC after 3 to 4 days; assay type: functional
[12] = system: Radical scavenging activity; assay: Antioxidant activity of the compound assessed as DPPH radical scavenging activity at 400 ug/ml after 20 mins; assay type: functional
Outline: (§3)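 Compound dissolved in methylene dichloride at the stated concentration, mixed with 4 mL 0.1 mM methanolic DPPH, held 20 min at ambient temperature; absorbance read at 517 nm. Scavenging % = (A_DPPH − A_test)/A_DPPH × 100. Triplicate; ascorbic acid positive control.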

Rattus norvegicus = assay: Antiinflammatory activity rat assessed as reduction of carrageenan-induced paw oedema at 100 mg/kg, po administered 30 mins before carrageenan challenge measured after 60 to 180 mins; assay type: functional, organism-based; parameters: dose 100 mg/kg
Outline: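 Rats randomly assigned, 100 mg/kg orally as suspension in 1% carboxymethyl cellulose, 30 min before carrageenan injected into right hind paw. Paw thickness measured with vernier callipers at 60, 120 and 180 min. Diclofenac reference; mean ± SEM, n = 6, vs vehicle control.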

[13] = system: Trichophyton mentagrophytes; assay: Antifungal activity against recultured Trichophyton mentagrophytes at MIC after 3 to 4 days; assay type: functional
Mus musculus [14] = assay: Analgesic activity Wistar albino mouse assessed as tail withdrawal latency time at 100 mg/kg, po administered by intragastric tube after 60 mins (reference value: 1.363 +/- 0.1297 sec); assay type: functional
[15] = system: Radical scavenging activity; assay: Antioxidant activity of the compound assessed as DPPH radical scavenging activity at 800 ug/ml after 20 mins; assay type: functional; outline: as §3
Escherichia coli [16] = assay: Antibacterial activity against Escherichia coli ATTC 25922 at MIC after 3 to 4 days by disc diffusion method; assay type: functional; outline: as §1
Aspergillus flavus [17] = assay: Antifungal activity against Aspergillus flavus NCIM 524 at MIC after 3 to 4 days; assay type: functional
Klebsiella pneumoniae [18] = assay: Antibacterial activity against recultured Klebsiella pneumoniae at MIC after 3 to 4 days by disc diffusion method; assay type: functional; outline: as §1
Mus musculus [19] = assay: Analgesic activity Wistar albino mouse assessed as tail withdrawal latency time at 100 mg/kg, po administered by intragastric tube after 120 mins (reference value: 1.363 +/- 0.1297 sec); assay type: functional
[20] = system: Radical scavenging activity; assay: Antioxidant activity of the compound assessed as DPPH radical scavenging activity at 200 ug/ml after 20 mins; assay type: functional; outline: as §3
Staphylococcus aureus [21] = assay: Antibacterial activity against Staphylococcus aureus ATTC 25923 after 16 to 18 hrs by serial dilution method; assay type: functional; outline: as §2
Talaromyces marneffei [22] = assay: Antifungal activity against recultured Penicillium marneffei at MIC after 3 to 4 days; assay type: functional

MIC (Aspergillus flavus [1]) [µM] | MIC (Pseudomonas aeruginosa [3]) [µM] | MIC (Talaromyces marneffei [4]) [µM] | MIC (Aspergillus fumigatus [5]) [µM] | MIC (Escherichia coli [6]) [µM] | MIC (Klebsiella pneumoniae [9]) [µM] | MIC [10] [µM] | Structure (SMILES) | diameter of the inhibition zone (DIZ) (Staphylococcus aureus [2]) [mm] | diameter of the inhibition zone (DIZ) (Pseudomonas aeruginosa [7]) [mm] | Time (Mus musculus [8]) [s] | diameter of the inhibition zone (DIZ) (Aspergillus fumigatus [11]) [mm] | inhibition [12] [%] | Activity (Rattus norvegicus) | diameter of the inhibition zone (DIZ) [13] [mm] | Time (Mus musculus [14]) [s] | inhibition [15] [%] | diameter of the inhibition zone (DIZ) (Escherichia coli [16]) [mm] | diameter of the inhibition zone (DIZ) (Aspergillus flavus [17]) [mm] | diameter of the inhibition zone (DIZ) (Klebsiella pneumoniae [18]) [mm] | Time (Mus musculus [19]) [s] | also measured
13.1 (≈ 6.25 µg/mL) | 26.2 (≈ 12.5 µg/mL) | 26.2 (≈ 12.5 µg/mL) | 13.1 (≈ 6.25 µg/mL) | 13.1 (≈ 6.25 µg/mL) | 13.1 (≈ 6.25 µg/mL) | 13.1 (≈ 6.25 µg/mL) | COc1ccc(Br)c(-c2nnc3sc(-c4cc([N+](=O)[O-])cc([N+](=O)[O-])c4)nn23)c1 | 16 | 11 | 2.425 | 16 | 68.4 | Active | 16 | 3.675 | 78 | 16 | 16 | 16 | 3.563 | inhibition [20]: 58.5%; MIC (Staphylococcus aureus [21]): 13.1 µM (≈ 6.25 µg/mL); diameter of the inhibition zone (DIZ) (Talaromyces marneffei [22]): 11 mm
14.8 (≈ 6.25 µg/mL) | 29.5 (≈ 12.5 µg/mL) | 29.5 (≈ 12.5 µg/mL) | 14.8 (≈ 6.25 µg/mL) | 29.5 (≈ 12.5 µg/mL) | 29.5 (≈ 12.5 µg/mL) | 29.5 (≈ 12.5 µg/mL) | COc1ccc(Br)c(-c2nnc3n2NC(c2ccccc2Cl)S3)c1 (stereo unspecified) | 16 | 11 | 2.938 | 16 | 51.8 | Active | 11 | 3.6 | 62.7 | 11 | 16 | 11 | 3.25 | inhibition [20]: 48%; MIC (Staphylococcus aureus [21]): 14.8 µM (≈ 6.25 µg/mL); diameter of the inhibition zone (DIZ) (Talaromyces marneffei [22]): 11 mm
